# Results as given in paper PMC10213863 (Cell Reports Medicine, 2023).
# What was measured:
# [1] = target: T1, TLR9 (Homo sapiens, UniProt Q9NR96); test: Ramos Blue reporter B cell line, ODN2006 stimulation; assay type: cell-based; conditions: Ramos cells
# T1 sequence (Q9NR96 26-1032): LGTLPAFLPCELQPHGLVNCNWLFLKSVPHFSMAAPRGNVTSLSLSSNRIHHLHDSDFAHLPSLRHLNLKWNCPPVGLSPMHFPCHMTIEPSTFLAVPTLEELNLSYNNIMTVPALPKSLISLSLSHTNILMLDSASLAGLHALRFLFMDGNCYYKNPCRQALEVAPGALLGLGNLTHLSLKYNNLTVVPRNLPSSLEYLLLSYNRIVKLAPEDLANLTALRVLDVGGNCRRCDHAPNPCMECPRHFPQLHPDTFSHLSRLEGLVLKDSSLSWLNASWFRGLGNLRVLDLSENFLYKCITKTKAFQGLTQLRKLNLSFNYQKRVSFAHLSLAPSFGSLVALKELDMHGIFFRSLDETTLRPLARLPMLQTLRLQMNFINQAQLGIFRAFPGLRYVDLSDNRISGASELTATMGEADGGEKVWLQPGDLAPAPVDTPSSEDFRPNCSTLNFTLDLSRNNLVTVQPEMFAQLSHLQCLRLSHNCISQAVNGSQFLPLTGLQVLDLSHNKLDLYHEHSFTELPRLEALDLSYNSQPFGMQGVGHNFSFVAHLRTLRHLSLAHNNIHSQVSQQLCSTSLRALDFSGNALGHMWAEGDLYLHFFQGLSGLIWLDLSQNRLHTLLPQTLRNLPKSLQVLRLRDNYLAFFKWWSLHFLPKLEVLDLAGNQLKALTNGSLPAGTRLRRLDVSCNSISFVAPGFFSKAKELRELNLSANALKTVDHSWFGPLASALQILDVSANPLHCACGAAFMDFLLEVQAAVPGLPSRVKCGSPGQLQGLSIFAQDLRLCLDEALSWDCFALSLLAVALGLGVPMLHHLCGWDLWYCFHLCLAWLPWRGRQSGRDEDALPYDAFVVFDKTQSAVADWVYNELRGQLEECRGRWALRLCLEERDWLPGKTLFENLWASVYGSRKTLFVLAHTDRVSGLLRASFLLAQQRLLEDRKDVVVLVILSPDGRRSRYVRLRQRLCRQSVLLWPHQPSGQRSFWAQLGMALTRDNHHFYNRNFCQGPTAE
# In short: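 Ramos Blue B reporter cells were pre-treated 30 min at 37°C, 5% CO2 with increasing concentrations of test compound or 0.25% v/v DMSO. They were then stimulated with the respective agonist, and reporter activity was read.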
# [2] = target: TLR1/2 (Homo sapiens, UniProt O60603+Q15399); test: Human PBMC cytokine secretion, TLR1/2 agonist; assay type: cell-based; conditions: human PBMCs; up to 10 μM; n = 5 donors, data not shown
# In short: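 Human PBMCs were pre-incubated 30 min with test compound, then stimulated with the respective TLR or IL-1R agonist at doses from earlier work. Cytokines in supernatants were quantified by immunoassay. Viability across the dose range was checked by CellTiter-Glo.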
# [3] = target: TLR9 (Mus musculus, UniProt Q9EQU3); test: Murine whole blood assay, ODN-IFN-α; assay type: cell-based
# In short: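 Fresh human blood or 129/Sv mouse blood was taken into citrate and diluted 1:1 with RPMI1640. It was pre-incubated 30 min at 37°C, 5% CO2 with increasing concentrations of test compound or 0.25% v/v DMSO (final). Blood was then stimulated with TLR agonists at doses from earlier work, or with R848 (3 μM), and cytokines were quantified. Viability was checked by ATPlite luminescence.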
# [4] = tested on: PMA-mediated ROS secretion from neutrophils; test: Human neutrophil ROS production, PMA stimulation; assay type: cell-based
# In short: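 Cells were pre-treated 30 min with increasing concentrations of test compound or 0.1% v/v DMSO. They were then stimulated 30 min at 37°C, 5% CO2 with TL8-506 or PMA (50 ng/mL). ROS was detected with 2 μM dihydrorhodamine for 15 min at 37°C and read by flow cytometry. Signals were normalized to vehicle; viability was checked by CellTiter-Glo.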
# [5] = tested on: NZB/W F1 mice; test: NZB/W F1 model repeated at a different site, therapeutic twice-daily oral dosing; assay type: in vivo, mouse
# In short: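 This repeat NZB/W F1 study had three differences. Mice were included at dipstick proteinuria score 2 (0.3–1 mg/mL), proteinuria was scored by dipstick, and test compound was given orally b.i.d. rather than in food. Kidney IgM and IgG deposits were quantified as positively stained area over total section area on ten sections per mouse, then averaged.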
# [6] = therapeutic b.i.d. p.o. after robust proteinuria
# Chain of TLR9 (Mus musculus, UniProt Q9EQU3) (Q9EQU3 26-1032): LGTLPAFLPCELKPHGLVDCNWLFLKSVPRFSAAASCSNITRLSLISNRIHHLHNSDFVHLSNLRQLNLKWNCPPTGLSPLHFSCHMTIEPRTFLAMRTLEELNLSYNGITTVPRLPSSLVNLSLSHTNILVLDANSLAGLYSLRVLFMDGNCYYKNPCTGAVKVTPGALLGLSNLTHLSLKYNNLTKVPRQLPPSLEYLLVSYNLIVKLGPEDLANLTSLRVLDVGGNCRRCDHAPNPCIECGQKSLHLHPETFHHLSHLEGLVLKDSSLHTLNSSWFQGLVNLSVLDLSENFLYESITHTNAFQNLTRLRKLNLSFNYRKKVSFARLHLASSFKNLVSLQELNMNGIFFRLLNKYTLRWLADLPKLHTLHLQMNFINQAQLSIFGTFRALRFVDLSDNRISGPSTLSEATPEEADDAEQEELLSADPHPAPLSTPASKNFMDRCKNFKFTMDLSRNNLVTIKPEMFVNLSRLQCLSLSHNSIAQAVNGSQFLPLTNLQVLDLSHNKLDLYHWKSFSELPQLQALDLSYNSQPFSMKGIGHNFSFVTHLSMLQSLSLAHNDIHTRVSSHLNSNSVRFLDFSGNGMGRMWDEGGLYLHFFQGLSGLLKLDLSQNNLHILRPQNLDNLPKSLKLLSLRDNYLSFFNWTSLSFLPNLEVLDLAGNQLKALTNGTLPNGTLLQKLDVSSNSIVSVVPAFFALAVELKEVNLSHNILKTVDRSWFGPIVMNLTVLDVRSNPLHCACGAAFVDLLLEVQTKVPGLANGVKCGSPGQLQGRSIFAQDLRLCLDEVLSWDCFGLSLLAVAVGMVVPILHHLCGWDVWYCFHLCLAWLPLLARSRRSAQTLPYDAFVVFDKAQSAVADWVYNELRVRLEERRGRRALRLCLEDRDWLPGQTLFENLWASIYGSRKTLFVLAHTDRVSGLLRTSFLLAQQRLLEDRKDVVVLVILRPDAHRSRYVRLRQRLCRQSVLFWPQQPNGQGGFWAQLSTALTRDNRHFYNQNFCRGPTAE
# Chain of TLR1/2 (Q15399 25-786): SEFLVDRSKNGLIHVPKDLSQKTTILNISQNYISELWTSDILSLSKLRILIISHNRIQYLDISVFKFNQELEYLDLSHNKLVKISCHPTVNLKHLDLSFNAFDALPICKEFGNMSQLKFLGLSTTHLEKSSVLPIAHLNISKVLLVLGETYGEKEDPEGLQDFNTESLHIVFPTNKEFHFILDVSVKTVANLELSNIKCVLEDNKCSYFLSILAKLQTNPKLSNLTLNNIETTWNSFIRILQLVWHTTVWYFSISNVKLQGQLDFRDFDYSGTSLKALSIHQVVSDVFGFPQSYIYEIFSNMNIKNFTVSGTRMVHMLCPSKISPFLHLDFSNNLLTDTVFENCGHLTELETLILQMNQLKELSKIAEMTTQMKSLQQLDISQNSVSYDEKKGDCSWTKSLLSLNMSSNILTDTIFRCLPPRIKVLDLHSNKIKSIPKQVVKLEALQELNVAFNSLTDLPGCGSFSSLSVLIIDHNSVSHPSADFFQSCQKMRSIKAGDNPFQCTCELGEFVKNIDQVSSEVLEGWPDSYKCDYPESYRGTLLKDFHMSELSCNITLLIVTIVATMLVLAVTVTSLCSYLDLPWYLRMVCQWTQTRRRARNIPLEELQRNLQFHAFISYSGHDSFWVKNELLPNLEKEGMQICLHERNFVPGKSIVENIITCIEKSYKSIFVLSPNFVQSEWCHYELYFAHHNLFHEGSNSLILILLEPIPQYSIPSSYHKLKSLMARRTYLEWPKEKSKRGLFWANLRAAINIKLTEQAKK
# Chain of TLR1/2 (O60603 21-784): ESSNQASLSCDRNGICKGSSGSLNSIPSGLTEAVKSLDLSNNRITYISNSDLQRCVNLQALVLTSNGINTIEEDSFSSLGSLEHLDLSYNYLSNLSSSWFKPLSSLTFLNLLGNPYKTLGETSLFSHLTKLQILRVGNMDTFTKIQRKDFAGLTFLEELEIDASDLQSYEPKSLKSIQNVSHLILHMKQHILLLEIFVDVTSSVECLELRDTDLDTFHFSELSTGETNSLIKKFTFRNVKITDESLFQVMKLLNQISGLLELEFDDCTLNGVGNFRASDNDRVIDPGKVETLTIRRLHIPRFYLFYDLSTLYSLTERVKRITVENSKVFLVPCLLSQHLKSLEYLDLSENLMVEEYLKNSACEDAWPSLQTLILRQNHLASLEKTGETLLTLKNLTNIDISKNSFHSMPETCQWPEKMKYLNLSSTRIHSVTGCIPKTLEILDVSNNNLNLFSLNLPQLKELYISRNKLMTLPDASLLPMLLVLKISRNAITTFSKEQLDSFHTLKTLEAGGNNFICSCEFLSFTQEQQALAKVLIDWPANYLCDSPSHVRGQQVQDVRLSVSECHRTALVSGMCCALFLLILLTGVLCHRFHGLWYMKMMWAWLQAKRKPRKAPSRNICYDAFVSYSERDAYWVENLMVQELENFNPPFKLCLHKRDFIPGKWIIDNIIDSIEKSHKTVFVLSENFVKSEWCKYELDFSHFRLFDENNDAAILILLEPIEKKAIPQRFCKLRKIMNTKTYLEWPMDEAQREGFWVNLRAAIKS
structure (smiles),measurement,setting,value
"Cc1cc(N2CCc3c(c(C)nn3CC34CCC(NC(=O)[C@@H]5COCCN5)(CC3)CC4)C2)c2cnn(C)c2n1 [MHV370, (S)-N-(4-((5-(1,6-dimethyl-1H-pyrazolo[3,4-b]pyridin-4-yl)-3-methyl-4,5,6,7-tetrahydro-1H-pyrazolo[4,3-c]pyridin-1-yl)methyl)bicyclo[2.2.2]octan-1-yl)morpholine-3-carboxamide]",inhibitory activity against endosomal TLR9,[1],no or very limited inhibitory activity
same,"interference with cytokine secretion, TLR1/2 agonist",[2],did not significantly interfere
same,IC50,[3],> 10 µM
same,functional inhibition of TLR9,"[3]; mouse blood, up to 10 μM",did not show functional inhibition
same,"block of ROS production, PMA stimulation",[4],but not with phorbol myristate acetate
same,IgM and IgG deposition in kidneys (histology),[5]; therapeutic b.i.d. p.o.,substantially reduced
same,proteinuria (dipstick score),[5]; [6],reduced proteinuria
same,survival,[5]; [6],increased survival
